Assay: Inhibitory activity against human gamma-secretase in SH-SY5Y neuroblastoma cells
Assay type: cell-based
Summary of the method: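 Whole-cell assay in SH-SY5Y neuroblastoma cells overexpressing exogenous substrate A4CTF, cleaved by endogenous human γ-secretase. IC50 determined over 0.3 nM to 10 µM; values are the mean of at least three determinations, reported with SD.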

Row | Compound | IC50 [nM]
1 | C[C@H](C(=O)N[C@H]1N=C(c2ccccc2)c2ccccc2N(C)C1=O)[C@H](O)c1ccc(Cl)c(Cl)c1 | 19
2 | C[C@H](C(=O)N[C@H]1N=C(c2ccccc2)c2ccccc2N(C)C1=O)[C@H](OCC(N)=O)c1ccc(Cl)c(Cl)c1 | 4750
3 | CN1C(=O)[C@@H](NC(=O)[C@@H](c2ccc(F)cc2)[C@H](CO)c2ccc(F)c(F)c2)N=C(c2ccccc2)c2ccccc21 | 0.07
4 | CC(C(=O)N[C@H]1N=C(c2ccccc2)c2ccccc2N(C)C1=O)C(=O)c1ccc(Cl)c(Cl)c1 (stereo not given in full) | 930
5 | CO[C@H](c1ccc(Cl)c(Cl)c1)[C@H](C)C(=O)N[C@H]1N=C(c2ccccc2)c2ccccc2N(C)C1=O | 59
6 | CC[C@H](c1ccc(F)c(F)c1)[C@@H](C(=O)N[C@H]1N=C(c2ccccc2)c2ccccc2N(C)C1=O)c1ccc(F)cc1 | 212
7 | CC(C(=O)N[C@H]1N=C(c2ccccc2)c2ccccc2N(C)C1=O)C(CO)c1ccc(F)c(F)c1 (stereo not given in full) | 6.9
8 | O=C1Nc2ccccc2N(c2ccccc2)C[C@@H]1NC(=O)[C@@H](c1ccc(F)cc1)[C@H](CO)c1ccc(F)c(F)c1 | 0.07
9 | C[C@H](C(=O)N[C@H]1N=C(c2ccccc2)c2ccccc2N(C)C1=O)[C@@H](O)c1ccc(Cl)c(Cl)c1 | 380
10 | O=C1Nc2ccccc2C(c2ccccc2)=N[C@@H]1NC(=O)[C@@H](c1ccc(F)cc1)[C@H](CO)c1ccc(F)c(F)c1 | 0.06
11 | C[C@@H](C(=O)N[C@H]1N=C(c2ccccc2)c2ccccc2N(C)C1=O)[C@@H](O)c1ccc(Cl)c(Cl)c1 | 880
12 | C[C@H](C(=O)N[C@H]1N=C(c2ccccc2)c2ccccc2N(C)C1=O)[C@H](OS(N)(=O)=O)c1ccc(Cl)c(Cl)c1 | 450
13 | C[C@H](Cc1ccc(Cl)c(Cl)c1)C(=O)N[C@H]1N=C(c2ccccc2)c2ccccc2N(C)C1=O | 320
14 | C[C@H](C(=O)N[C@H]1N=C(c2ccccc2)c2ccccc2N(C)C1=O)[C@H](OC(N)=O)c1ccc(Cl)c(Cl)c1 | 2450
15 | CN1C(=O)[C@@H](NC(=O)[C@@H](c2ccc(F)cc2)[C@H](CBr)c2ccc(F)c(F)c2)N=C(c2ccccc2)c2ccccc21 | 6.7
16 | CN1C(=O)[C@@H](NC(=O)[C@@H](c2ccc(F)cc2)C(O)c2ccc(Cl)c(Cl)c2)N=C(c2ccccc2)c2ccccc21 (stereo not given in full) | 1.2
17 | CO/N=C(\c1ccc(Cl)c(Cl)c1)C(C)C(=O)N[C@H]1N=C(c2ccccc2)c2ccccc2N(C)C1=O (stereo not given in full) | > 10000
18 | C[C@@H](C(=O)N[C@H]1N=C(c2ccccc2)c2ccccc2N(C)C1=O)[C@H](O)c1ccc(Cl)c(Cl)c1 | 1340
19 | CN1C(=O)[C@@H](NC(=O)[C@H](c2ccc(F)cc2)[C@@H](O)c2ccc(F)c(F)c2)N=C(c2ccccc2)c2ccccc21 | 9.6
20 | O=C1Nc2ccccc2C(c2ccccc2)=N[C@@H]1NC(=O)[C@@H](c1ccc(F)cc1)[C@H](CCO)c1ccc(F)c(F)c1 | 35
21 | C=C[C@H](c1ccc(F)c(F)c1)[C@@H](C(=O)N[C@H]1N=C(c2ccccc2)c2ccccc2N(C)C1=O)c1ccc(F)cc1 | 100
22 | CN1C(=O)[C@@H](NC(=O)[C@H](c2ccc(F)cc2)[C@@H](O)c2ccc(Cl)c(Cl)c2)N=C(c2ccccc2)c2ccccc21 | 67
23 | CC(C(=O)N[C@H]1N=C(c2ccccc2)c2ccccc2N(C)C1=O)/C(=N/O)c1ccc(Cl)c(Cl)c1 (stereo not given in full) | 35
24 | CN1C(=O)[C@@H](NC(=O)[C@@H](c2ccc(F)cc2)C(O)c2ccc(F)c(F)c2)N=C(c2ccccc2)c2ccccc21 (stereo not given in full) | 0.8
25 | CN1C(=O)[C@@H](NC(=O)[C@@H](Cc2ccc(Cl)c(Cl)c2)c2ccc(F)cc2)N=C(c2ccccc2)c2ccccc21 | 15

Reference: ChEMBL document CHEMBL1145003, “Design and synthesis of highly potent benzodiazepine gamma-secretase inhibitors: preparation of (2S,3R)-3-(3,4-difluorophenyl)-2-(4-fluorophenyl)-4- hydroxy-N-((3S)-1-methyl-2-oxo-5- phenyl-2,3-dihydro-1H-benzo[e][1,4]-diazepin-3-yl)butyramide by use of an asymmetric Ireland-Claisen rearrangement” (J Med Chem, 2003)
